Cardiac RTF inh = cardiac RTF calcium sensitivity inhibitors, primary screen, biochemical, IANBD-TnC fluorescence, EC70 calcium; Troponin I, cardiac muscle (Homo sapiens) + Troponin T, cardiac muscle (Homo sapiens) + …; IANBD-labeled cardiac RTF, Ca2+ fluorescence; inhibition, % at 7.15 µM; 340,000 compounds, 0.12% hits; AID 493244, 2011;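 active = inhibition above the mean inhibition of all tested compounds plus 3 SD, cut at about 17% in these data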;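 note: assay run at fixed EC70 calcium of 1.6 mM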
RTF Ca sens act = cardiac RTF calcium sensitivity activators, primary screen, biochemical, IANBD-TnC fluorescence, EC20 calcium | Troponin I, cardiac muscle (Homo sapiens) + Troponin T, cardiac muscle (Homo sapiens) + … | IANBD-labeled TnC RTF fluorescence at EC20 calcium; 0% EC20 calcium, 100% full calcium | activation, % at 7.2 µM | 340,000 compounds, 0.24% hits;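 active = activation above the mean over all tested compounds plus 3 SD, cut at about 30% in these data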;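 note: rise in fluorescence read as greater calcium sensitivity of cardiac thin filaments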
DDE Tn6 FP inh = inhibitors of Tn6 peptide binding to fibrin DD(E), primary screen, biochemical, fluorescence polarization, human fibrin, Tn6 probe; Fibrin DD(E) TRITC-Tn6 fluorescence polarization displacement; inhibition, % at 8.3 µM; 370,000 compounds, 0.21% hits;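 active = inhibition above a per-campaign cutoff: mean of compounds within control limits plus 3 SD, cut at about 15% in these data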;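 note: 0% = median of all compound wells on the plate and 100% = blocking peptide control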
Target sequence (P02675 whole entry, looked up): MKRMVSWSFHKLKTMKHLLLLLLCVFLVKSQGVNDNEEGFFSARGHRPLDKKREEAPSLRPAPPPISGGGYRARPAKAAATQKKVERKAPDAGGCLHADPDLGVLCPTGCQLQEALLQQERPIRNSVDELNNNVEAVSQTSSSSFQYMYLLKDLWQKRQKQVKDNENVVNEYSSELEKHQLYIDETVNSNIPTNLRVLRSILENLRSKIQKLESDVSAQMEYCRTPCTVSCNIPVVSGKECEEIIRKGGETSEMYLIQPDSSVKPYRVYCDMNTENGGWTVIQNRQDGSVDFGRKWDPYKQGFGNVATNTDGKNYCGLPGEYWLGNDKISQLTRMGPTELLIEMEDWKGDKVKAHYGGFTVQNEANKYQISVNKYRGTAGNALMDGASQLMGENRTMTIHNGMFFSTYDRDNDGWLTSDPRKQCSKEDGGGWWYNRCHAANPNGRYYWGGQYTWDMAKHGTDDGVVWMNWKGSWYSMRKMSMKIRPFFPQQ
DDE Tn7 FP inh = inhibitors of Tn7 peptide binding to fibrin DD(E), primary screen, biochemical, fluorescence polarization, human fibrin, Tn7 probe. Fibrinogen beta chain (Homo sapiens), P02675. FP displacement of FITC-Tn7 peptide from fibrin DD(E); 0% = median of compound wells per plate. inhibition, % at 8.3 µM. 370,000 compounds, 0.13% hits. AID 720508, 2013;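 active = inhibition above the mean of compounds falling within the control limits plus 3 SD of them, cut at about 14% in these data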;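 note: 0% = plate median of compound wells and 100% = 10 µM Aha-Tn7 peptide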
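Assay system: Human fibrin DD(E) protein | Medium: Tris buffer with calcium and detergent, pH 7.8 | Reagent: 0.1 µM fluorescent Tn7 | Compound dosing: Single point at 8.3 µM | Times: 10 min preincubation, 3 h with tracer, room temperature | Detection: Fluorescence polarization of the labelled Tn7 tracer | Controls: Aha-Tn7 high control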
LANA DNA inh = inhibitors of KSHV C-LANA binding to DNA, primary screen, biochemical, fluorescence polarization, FAM-LBS DNA, MBP-C-LANA, single point; inhibition, % at 9 µM; 340,000 compounds, 0.078% hits;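 active = highest replicate inhibition at or above 60% at 9 µM, even if other replicates fall short; inactive = all replicates below 60% inhibition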;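 note: 0% = neutral control wells and 100% = 4 µM acridine orange control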
Keap1-Nrf2 PPI = Keap1-Nrf2 protein-protein interaction inhibitors, primary screen, biochemical, fluorescence polarization, single point; Keap1 Kelch-Nrf2 peptide fluorescence polarization, 1536-well; inhibition, % at 9.4 µM; 340,000 compounds, 0.15% hits; AID 504523, 2011; in the data active = inhibition above about 12%;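 note: human Keap1 Kelch domain with fluorescein labeled Nrf2 9mer peptide probe; 0% = neutral control wells and 100% = peptide positive control; higher means more block of Keap1 binding to Nrf2 peptide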
Tn7 DDE conf = inhibitors of Tn7 peptide binding to fibrin DD(E), confirmation, biochemical, fluorescence polarization, human fibrin, Tn7 probe. inhibition, % at 8.3 µM. 460 compounds, 5% hits. shares compounds with DDE Tn7 FP inh. FP displacement of TRITC-Tn7 peptide from DD(E); 0% set at plate's compound-well median;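 active = inhibition above the campaign cutoff, the mean of compounds within control limits plus 3 SD, cut at about 14% in these data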;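 note: 100% = median FP of high control wells holding Aha-Tn7 inhibitor peptide; displacers lower polarization since freed probe rises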
DDE Tn7 FP ctr = counter-screen for inhibitors of Tn7 peptide binding to fibrin DD(E) | shares compounds with DDE Tn7 FP inh | TRITC-Tn7 probe displacement, fluorescence polarization | inhibition, % at 8.3 µM | 460 compounds, 3% hits | AID 720633;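 active = inhibition above the cutoff, the mean of compounds lying between the control bounds plus 3 SD of those compounds, cut at about 17% in these data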;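 note: 0% = median of compound sample wells and 100% = excess unlabeled Aha-Tn7 peptide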
An asterisk follows results filed as active; i = inactive; . = no result given; + = active, no number. This is a sample that favours compounds with a hit; in the whole collection about 0.73% have one here.

SMILES	Cardiac RTF inh	RTF Ca sens act	DDE Tn6 FP inh	DDE Tn7 FP inh	LANA DNA inh	Keap1-Nrf2 PPI	Tn7 DDE conf	DDE Tn7 FP ctr
O=C1N/C(=C/c2cccs2)C(=O)N1Cc1ccccc1F	-30	-7	-3	-8	0	-4	.	.
O=C(CCl)NC(Cc1ccccc1)c1ccccc1 (centres undefined)	-5	-1	5	15*	-1	0	-5	-7
CCN(CC)S(=O)(=O)c1cccc(C(=O)N/N=C2\CCCC(=O)C2)c1	-10	-3	8	25*	11	1	1	3
COc1ccc(-c2cn3c(C)c(C(=O)Nc4cccc(NC(C)=O)c4)sc3n2)cc1	-5	0	-4	14*	1	-2	5	-5
C=CCN1C(=O)[C@@H](CC(=O)NCCCN2CCCC2=O)[C@]2(C(=O)OC)CCCCC=C12	.	.	0	6	.	.	.	.
COc1ccc2c(c(-c3ccccc3)cn2C)c1-c1ccccc1	.	.	5	9	.	.	.	.
COc1ccc([C@H]2N[C@]3(CCCN(Cc4ccc(C(F)(F)F)cc4)C3=O)[C@H]3C(=O)N(Cc4ccccc4)C(=O)[C@@H]23)cc1	.	.	0	17*	.	.	8	7
Cc1ccc2c(c1)C(=O)CCN2	-21	0	-1	-4	5	-7	.	.
Cc1ccc(-c2c(C#N)c(N)n(-c3ccc(Cl)cc3)c(=O)c2C#N)cc1	.	.	3	14*	.	.	-3	-7
COCCCNC(=S)NNC(=O)c1ccccc1Br	-5	6	-5	6	0	-10	.	.
NC(COCc1ccccc1)c1csc(NC(=O)Nc2cccc(Cl)c2)n1 (centres undefined)	.	.	-8	-8	.	.	.	.
CN(C)/C=C1\C=C2C(=O)c3ccccc3N2C1=O	i	+	0	30*	+	+	53*	24*
O=C(CN(Cc1cccs1)C(=O)CNS(=O)(=O)c1ccc(Cl)cc1)NCc1ccco1	-9	1	3	15*	0	-1	3	-2
O=C(CSc1nc(-c2ccccc2)cc(=O)[nH]1)Nc1ccc(F)c(F)c1	-5	0	1	14*	-2	-9	1	-3
C/C(CC1CC(COCC(C)C)OC1=O)=N\NC(N)=S (centres undefined)	0	3	0	-5	3	-4	.	.
Cc1ccccc1S(=O)Cc1ccc(C(=O)NC2CCN(Cc3ccccc3)CC2)o1 (centres undefined)	6	-5	-10	14*	1	-4	5	-4
OC(c1cc(Cl)cc(Cl)c1)c1ncc(-c2cccc(F)c2)[nH]1 (centres undefined)	.	.	7	-1	.	.	.	.
CC(=O)Nc1cc(-c2ccccc2N(C)C)cn2c(-c3cccc(C(F)(F)F)c3)cnc12	.	.	3	21*	.	.	-3	-1
COc1ccccc1C(=O)NC(=O)COC(=O)CCOc1ccc(C)cc1	-19	-2	5	-1	0	0	.	.
CCOCCCNC(=S)N1CCC(C(=O)c2ccc(C)cc2)CC1	-2	-1	2	14*	-1	4	1	-4
CCOC(=O)N1CCN(Cc2nc(-c3ccc(C)cc3)no2)CC1	-3	2	-1	16*	-2	-1	16*	8
COc1ccccc1N1CCN(CC(=O)c2c(C)[nH]c3ccccc23)CC1	-19	0	0	16*	1	-1	-2	-2
CCOC(=O)c1c(-c2ccccc2)oc2ccc(O)c(CN3CCCC3)c12	2	-4	4	15*	-1	0	-2	-7
COc1ccc(CNC(=O)O[C@H]2CC[C@@]34CCCN3C(=O)CCC[C@H]4[C@H]2C)cc1OC	.	.	-1	0	.	.	.	.
O=C(O)C1C2CCC1C(O)C2 (centres undefined)	.	.	10	17*	.	.	1	2
SMILES	Cardiac RTF inh	RTF Ca sens act	DDE Tn6 FP inh	DDE Tn7 FP inh	LANA DNA inh	Keap1-Nrf2 PPI	Tn7 DDE conf	DDE Tn7 FP ctr
COc1cc(CN(C)C(C)C(=O)Nc2ccc([N+](=O)[O-])cc2Cl)ccc1OC(F)F (centres undefined)	2	2	2	6	0	-4	.	.
COc1cccc(NC(=O)C(c2ccccc2)N2CCN(CC(=O)N3CCOCC3)CC2)c1 (centres undefined)	-7	2	-2	15*	1	0	8	7
COC(=O)c1ccc2nc(-c3ccc(C)cc3)c(Cc3ccccc3)n2c1	.	.	3	-4	.	.	.	.
CC(C)C[C@H]1COc2cccc(N3CCSCC3)c2S(=O)(=O)N1C	.	.	-6	-3	.	.	.	.
O=C(CCN1C(=O)/C(=C/c2ccc(F)cc2)SC1=S)NNC(=O)c1cccnc1	-3	2	-1	-1	-3	-5	.	.
O=C(N/C(C(=O)N1CCOCC1)=C(\Sc1ncccn1)c1ccccc1)c1ccccc1	-1	-1	9	15*	1	-13	2	-1
CC(=O)Nc1ccc(N2C(=O)c3cccc4c(O)ccc(c34)C2=O)cc1	i	609*	4	20*	36	2	5	7
COc1cccc(C2=CC(c3ccc(OC)c(OC)c3OC)n3nnnc3N2)c1 (centres undefined)	-3	-5	-9	-3	-1	1	.	.
COc1cccc(=O)c2c(C)n(-c3cc(C)cc(C)c3)c(C)c12	-3	3	6	-7	2	-5	.	.
CCOC(=O)[C@H]1[C@H]2COc3ccccc3[C@@H]2N2C(=O)CN(Cc3ccc(C)cc3)C(=O)[C@@]12C	-62	19	5	20*	61*	8	-2	-8
O=C(NNC(=O)c1ccccc1-n1cccc1)c1cncc(Br)c1	-8	3	0	16*	1	1	7	2
O=C(CN1CCN(Cc2ccccc2)CC1)N/N=C\c1ccccc1[N+](=O)[O-]	.	.	0	7	.	.	.	.
CCc1ccc(C(=O)N2CCN(c3ccc(F)cc3)CC2)s1	-7	9	4	16*	-1	-2	3	3
